Results taken from paper PMC12467390 (ACS infectious diseases, 2025).
Converted amounts (≈) assume the structure as drawn. Like-named read-outs stand apart in the source and are kept apart here.

What was measured:
[1] = molecular target: Tet50 (Unknown prokaryotic organism, UniProt A0A059WYP6); experiment: Steady-state TC consumption assay; type: biochemical; settings: for Apparent decay constant of IC50 versus pre-incubation time: Tet50
[2] = test system: TetX7; experiment: Steady-state TC consumption assay; type: biochemical; settings: dark; for Time-dependence of TetX7 inhibition: pre-incubation 0-240 min; for Apparent IC50 Values, TetX7: no pre-incubation, none detected = no inhibition up to 2.5 mM
[3] = molecular target: 4-hydroxybenzoate-3-monooxygenase (PHBH) (Pseudomonas fluorescens, UniProt P00438); experiment: PHBH NADPH consumption assay; type: biochemical
4-hydroxybenzoate-3-monooxygenase (PHBH), sequence (P00438 whole entry): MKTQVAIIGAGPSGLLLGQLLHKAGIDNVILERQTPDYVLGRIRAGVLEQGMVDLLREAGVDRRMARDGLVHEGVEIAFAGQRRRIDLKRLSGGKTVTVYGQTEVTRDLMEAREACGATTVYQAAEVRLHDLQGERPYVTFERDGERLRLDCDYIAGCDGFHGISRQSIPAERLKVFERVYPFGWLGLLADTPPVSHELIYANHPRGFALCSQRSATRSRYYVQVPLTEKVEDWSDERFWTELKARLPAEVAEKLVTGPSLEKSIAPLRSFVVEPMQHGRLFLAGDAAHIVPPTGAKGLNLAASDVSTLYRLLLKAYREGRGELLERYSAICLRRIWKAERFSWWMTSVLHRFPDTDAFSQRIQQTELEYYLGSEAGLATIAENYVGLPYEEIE
Method in brief: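 PHBH came from a codon-optimized pobA gene expressed in E. coli: grown at 37 °C in LB with kanamycin, induced with 1 mM IPTG at 15 °C for 12–15 h. It was purified by imidazole elution at pH 8.0 and dialyzed overnight. Activity was measured with para-hydroxybenzoic acid as substrate, following NADPH consumption at A340. Time-dependence was assessed by pre-incubating inhibitor with enzyme for varying times before starting the reaction.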

[4] = test system: E. coli DH5αZ1 empty vector (pZE24); experiment: MIC by broth microdilution, empty vector control; type: cell-based; settings: for MIC: Escherichia coli; for MIC, Empty, + TC: presence of 8 μg/mL TC
[5] = test system: E. coli DH5αZ1 expressing TetX7 from pZE24; experiment: MIC by broth microdilution, TetX7::pZE24; type: cell-based; settings: for MIC, TetX7, + TC: presence of 8 μg/mL TC
[6] = test system: E. coli DH5αZ1 expressing Tet50 from pZE24; experiment: MIC by broth microdilution, Tet50::pZE24; type: cell-based; settings: Escherichia coli, read-out: MIC, Tet50, − TC
[7] = test system: TetX7; experiment: Reversibility of TetX7 inhibition by exhaustive dialysis; type: biochemical; settings: 60 min pre-incubation in the dark; dialysis at 4 °C
[8] = molecular target: TetX6 (Chryseobacterium oncorhynchi, UniProt A0A316WTJ0); type: biochemical; settings: dark; no pre-incubation; none detected = no inhibition up to 2.5 mM
[9] = test system: E. coli DH5αZ1 empty vector (pZE24); settings: aTC alone; empty vector control; ref [28],[30],[31]; cited from earlier work
[10] = test system: E. coli DH5αZ1 expressing TetX7 from pZE24; settings: aTC alone, ref [28],[30],[31]; cited from earlier work
[11] = test system: E. coli DH5αZ1 expressing Tet50 from pZE24; settings: aTC alone, ref [28],[30],[31]; cited from earlier work
[12] = test system: E. coli DH5αZ1 expressing TetX7 or Tet50; settings: TC at 8 μg/mL; resistant strains; ref [28],[30],[31]; cited from earlier work
[13] = shielded from light, pre-incubation 0-240 min
[14] = dark, compounds 1 and 2 up to 2.5 mM

Tet50, sequence (A0A059WYP6 whole entry): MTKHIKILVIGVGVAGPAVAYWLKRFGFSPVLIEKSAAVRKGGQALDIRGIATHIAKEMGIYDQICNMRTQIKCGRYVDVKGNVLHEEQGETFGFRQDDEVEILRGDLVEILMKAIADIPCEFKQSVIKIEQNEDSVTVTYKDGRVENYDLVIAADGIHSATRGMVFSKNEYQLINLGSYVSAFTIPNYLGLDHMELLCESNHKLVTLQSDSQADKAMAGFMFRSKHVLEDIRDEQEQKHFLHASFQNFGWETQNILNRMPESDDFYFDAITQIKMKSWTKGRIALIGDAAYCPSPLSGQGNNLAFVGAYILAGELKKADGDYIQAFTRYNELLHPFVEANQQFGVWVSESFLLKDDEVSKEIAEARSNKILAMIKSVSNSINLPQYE

| Structure (SMILES) | Time-dependence of Tet50 inhibition ([1]; blue light irradiation) | Time-dependence of Tet50 inhibition [1, 13] | Time-dependence of TetX7 inhibition [2] | Inhibition of PHBH [3, 14] | MIC, Empty, + TC [4] | MIC, TetX7, + TC [5] | other results |
| --- | --- | --- | --- | --- | --- | --- | --- |
| C#CCNCc1ccc2c(C)c3c(c(O)c2c1O)C(=O)[C@]1(O)C(=O)C(C(N)=O)=C(O)[C@@H](N(C)C)[C@@H]1C3.Cl [Compound 4, (4S,4aS,12aS)-4-(dimethylamino)-3,10,11,12a-tetrahydroxy-6-methyl-1,12-dioxo-9-((prop-2-yn-1-ylamino)methyl)-1,4,4a,5,12,12a-hexahydrotetracene-2-carboxamide hydrochloride] | slower time-dependent inactivation | clear decrease in the apparent IC50 value correlating to longer enzyme–inhibitor pre-incubation times | did not observe any time-dependence | Inhibition was detected | <1 µg/mL | 2 µg/mL | Time-dependence of PHBH inhibition ([3]; dark): time-dependence was observed; MIC ([4]; read-out: MIC, Empty, − TC): 32 µg/mL; MIC [6]: 32 µg/mL |
| C#CCN(C)Cc1ccc2c(C)c3c(c(O)c2c1O)C(=O)[C@]1(O)C(=O)C(C(N)=O)=C(O)[C@@H](N(C)C)[C@@H]1C3 [Compound 5, (4S,4aS,12aS)-4-(dimethylamino)-3,10,11,12a-tetrahydroxy-6-methyl-9-((methyl(prop-2-yn-1-yl)amino)methyl)-1,12-dioxo-1,4,4a,5,12,12a-hexahydrotetracene-2-carboxamide] | time- and light- dependent irreversible inactivation of Tet50 | clear decrease in the apparent IC50 value correlating to longer enzyme–inhibitor pre-incubation times | did not observe any time-dependence |  | <1 µg/mL | 2 µg/mL | Apparent decay constant of IC50 versus pre-incubation time ([1]; blue light irradiation): 0.5 ± 0.1 min⁻¹; TetX7 activity after exhaustive dialysis versus before [7]: reversed upon exhaustive dialysis; MIC ([5]; Escherichia coli, read-out: MIC, TetX7, − TC): 64 µg/mL (≈ 126 µM) |
| C#CCN(C)Cc1ccccc1 [Compound 2, N-methyl-N-benzyl-propargylamine] | inhibit Tet50 in a time-dependent manner |  |  | no inhibition |  |  | Apparent IC50 Values, TetX7 [2]: none detected^a; Apparent IC50 Values, TetX6 [8]: none detected^a; Inhibition of PHBH ([3]; blue light irradiation): potent time-dependent and dose-dependent inhibition |
| CN(C)[C@@H]1C(O)=C(C(N)=O)C(=O)[C@@]2(O)C(O)=C3C(=O)c4c(O)cccc4[C@@](C)(O)[C@H]3C[C@@H]12 [TC, tetracycline, reference compound] |  |  |  |  |  |  | MIC ([4]; read-out: MIC of TC): 1 µg/mL |
| CC1(NCc2ccccc2)CC1 [Compound 1, N-(1-methyl)cyclopropylbenzylamine] | inhibit Tet50 in a time-dependent manner |  |  | no inhibition |  |  | Apparent IC50 Values, TetX7 [2]: none detected^a; Apparent IC50 Values, TetX6 [8]: none detected^a; Inhibition of PHBH ([3]; blue light irradiation): potent time-dependent and dose-dependent inhibition |
| Cc1c2c(c(O)c3c(O)cccc13)C(=O)[C@]1(O)C(=O)C(C(N)=O)=C(O)[C@@H](N(C)C)[C@@H]1C2 [aTC, anhydrotetracycline] | time-dependent inhibition | not time-dependent | did not observe any time-dependence | Inhibition was detected |  |  | MIC of aTC [9]: 4 µg/mL; MIC of aTC [10]: 8 µg/mL; MIC of aTC [11]: 8 µg/mL; Inhibitor concentration that rescues growth inhibitory activity of TC [12]: ≥ 2 µg/mL |
| Cc1c2c(c(O)c3c(O)c(CNC4(C)CC4)ccc13)C(=O)[C@]1(O)C(=O)C(C(N)=O)=C(O)[C@@H](N(C)C)[C@@H]1C2.Cl [Compound 3, (4S,4aS,12aS)-4-(dimethylamino)-3,10,11,12a-tetrahydroxy-6-methyl-9-(((1-methylcyclopropyl)amino)methyl)-1,12-dioxo-1,4,4a,5,12,12a-hexahydrotetracene-2-carboxamide hydrochloride] |  | clear decrease in the apparent IC50 value correlating to longer enzyme–inhibitor pre-incubation times | did not observe any time-dependence | Inhibition was detected | <1 µg/mL | 8 µg/mL | Apparent decay constant of IC50 versus pre-incubation time ([1]; blue light irradiation): 0.9 ± 0.3 min⁻¹; Time-dependence of PHBH inhibition ([3]; dark): time-dependence was observed; MIC ([4]; read-out: MIC, Empty, − TC): 32 µg/mL |
